Measured values taken from ChEMBL document CHEMBL2057188, “Hybridizing ability and nuclease resistance profile of backbone modified cationic phosphorothioate oligonucleotides” (Bioorg Med Chem, 2012).

Experiments:
[1] = Stability in presence of Crotalus admanteus venom phosphodiesterase assessed as intact compound level at 5.5 uM in 50 mM Tris-Hcl buffer (pH 7.5) containing 10 mM MgCl2 incubated for 15 mins at 37 degC by HPLC; assay type: ADME; conditions: pH 7.5, 0.25 h
How it was run: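 12-mers are first trimmed from the 3′ end with the venom 3′-exonuclease to give 7-mer substrates, which are purified by RP-HPLC. These are then re-incubated with enzyme in 50 mM Tris-HCl pH 7.5 with 10 mM MgCl2 at 37 °C for 15 min. The enzyme is heat-inactivated at 90 °C for 5 min, and the fraction of intact ODN remaining is quantified by HPLC.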

[2] = tested on: Nucleic Acid; experiment: (§1) DNA hybridizing activity at single stranded DNA assessed as thermal stability of duplexes formed between compound and complimentary ssDNA by measuring melting temperature at 4 uM in presence of 10 mM pH 7.2 sodium phosphate buffer containing 100 mM NaCl by UV based melting experiment; assay type: nucleic-acid assay
[3] = tested on: Nucleic Acid; experiment: as §1, with “measuring change in” for “measuring”, “experiment relative to untreated control” for “experiment”; assay type: nucleic-acid assay
[4] = tested on: Nucleic Acid; experiment: (§2) DNA hybridizing activity at single stranded RNA assessed as thermal stability of duplexes formed between compound and complimentary ssRNA by measuring melting temperature at 4 uM in presence of 10 mM pH 7.2 sodium phosphate buffer containing 100 mM NaCl by UV based melting experiment; assay type: nucleic-acid assay
[5] = tested on: Nucleic Acid; experiment: as §2, with “measuring change in” for “measuring”, “experiment relative to untreated control” for “experiment”; assay type: nucleic-acid assay
[6] = tested on: Nucleic Acid; experiment: (§3) DNA hybridizing activity at 22 bp double stranded DNA assessed as thermal stability of duplexes formed between compound and complimentary dsDNA by measuring melting temperature at 1.5 uM in presence of 7 mM pH 5.5 sodium phosphate buffer containing 140 mM K, 10 mM MgCl2 by UV based melting experiment; assay type: nucleic-acid assay
[7] = tested on: Nucleic Acid; experiment: as §3, with “measuring change in” for “measuring”; assay type: nucleic-acid assay

Structure (SMILES)	Stability [1]	Tm [2]	ΔTm [3]	Tm [4]	ΔTm [5]	Tm [6]	ΔTm [7]
Cc1cn([C@H]2C[C@H](OP(=O)(O)O)[C@@H](CO[P@](=O)(O[C@H]3C[C@H](n4cc(C)c(=O)[nH]c4=O)O[C@@H]3COP(=O)(O)O[C@H]3C[C@H](n4cc(C)c(=O)[nH]c4=O)O[C@@H]3COP(=O)(O)O[C@H]3C[C@H](n4cc(C)c(=O)[nH]c4=O)O[C@@H]3COP(=O)(O)O[C@H]3C[C@H](n4ccc(N)nc4=O)O[C@@H]3COP(=O)(O)O[C@H]3C[C@H](n4ccc(N)nc4=O)O[C@@H]3COP(=O)(O)O[C@H]3C[C@H](n4ccc(N)nc4=O)O[C@@H]3CO)SCCN)O2)c(=O)[nH]c1=O	Stable	–	–	–	–	–	–
Cc1cn([C@H]2C[C@H](OP(=O)(O)O)[C@@H](CO[P@@](=O)(O[C@H]3C[C@H](n4cc(C)c(=O)[nH]c4=O)O[C@@H]3COP(=O)(O)O[C@H]3C[C@H](n4cc(C)c(=O)[nH]c4=O)O[C@@H]3COP(=O)(O)O[C@H]3C[C@H](n4cc(C)c(=O)[nH]c4=O)O[C@@H]3COP(=O)(O)O[C@H]3C[C@H](n4ccc(N)nc4=O)O[C@@H]3COP(=O)(O)O[C@H]3C[C@H](n4ccc(N)nc4=O)O[C@@H]3COP(=O)(O)O[C@H]3C[C@H](n4ccc(N)nc4=O)O[C@@H]3CO)SCCN)O2)c(=O)[nH]c1=O	Stable	–	–	–	–	–	–
Cc1cn([C@H]2C[C@H](OP(=O)(O)O)[C@@H](CO[P@](=O)(S)O[C@H]3C[C@H](n4cc(C)c(=O)[nH]c4=O)O[C@@H]3COP(=O)(O)O[C@H]3C[C@H](n4cc(C)c(=O)[nH]c4=O)O[C@@H]3COP(=O)(O)O[C@H]3C[C@H](n4cc(C)c(=O)[nH]c4=O)O[C@@H]3COP(=O)(O)O[C@H]3C[C@H](n4ccc(N)nc4=O)O[C@@H]3COP(=O)(O)O[C@H]3C[C@H](n4ccc(N)nc4=O)O[C@@H]3COP(=O)(O)O[C@H]3C[C@H](n4ccc(N)nc4=O)O[C@@H]3CO)O2)c(=O)[nH]c1=O	Stable	–	–	–	–	–	–
Cc1cn([C@H]2C[C@H](OP(=O)(O)O)[C@@H](CO[P@@](=O)(O[C@H]3C[C@H](n4cc(C)c(=O)[nH]c4=O)O[C@@H]3COP(=O)(O)O[C@H]3C[C@H](n4cc(C)c(=O)[nH]c4=O)O[C@@H]3COP(=O)(O)O[C@H]3C[C@H](n4cc(C)c(=O)[nH]c4=O)O[C@@H]3COP(=O)(O)O[C@H]3C[C@H](n4ccc(N)nc4=O)O[C@@H]3COP(=O)(O)O[C@H]3C[C@H](n4ccc(N)nc4=O)O[C@@H]3COP(=O)(O)O[C@H]3C[C@H](n4ccc(N)nc4=O)O[C@@H]3CO)SCCCCCCN)O2)c(=O)[nH]c1=O	Stable	–	–	–	–	–	–
Cc1cn([C@H]2C[C@H](OP(=O)(O)OC[C@H]3O[C@@H](n4cc(C)c(=O)[nH]c4=O)C[C@@H]3OP(=O)(O)OC[C@H]3O[C@@H](n4cc(C)c(=O)[nH]c4=O)C[C@@H]3O[P@@](=O)(OC[C@H]3O[C@@H](n4cc(C)c(=O)[nH]c4=O)C[C@@H]3OP(=O)(O)OC[C@H]3O[C@@H](n4cc(C)c(=O)[nH]c4=O)C[C@@H]3OP(=O)(O)OC[C@H]3O[C@@H](n4cc(C)c(=O)[nH]c4=O)C[C@@H]3OP(=O)(O)OC[C@H]3O[C@@H](n4ccc(N)nc4=O)C[C@@H]3OP(=O)(O)OC[C@H]3O[C@@H](n4ccc(N)nc4=O)C[C@@H]3OP(=O)(O)OC[C@H]3O[C@@H](n4ccc(N)nc4=O)C[C@@H]3OP(=O)(O)O)SCCN3CCNCC3)[C@@H](COP(=O)(O)O[C@H]3C[C@H](n4ccc(N)nc4=O)O[C@@H]3COP(=O)(O)O[C@H]3C[C@H](n4ccc(N)nc4=O)O[C@@H]3COP(=O)(O)O[C@H]3C[C@H](n4ccc(N)nc4=O)O[C@@H]3CO)O2)c(=O)[nH]c1=O	–	45 °C	3 °C	46 °C	0 °C	28 °C	3 °C
Cc1cn([C@H]2C[C@H](OP(=O)(O)OC[C@H]3O[C@@H](n4cc(C)c(=O)[nH]c4=O)C[C@@H]3OP(=O)(O)OC[C@H]3O[C@@H](n4cc(C)c(=O)[nH]c4=O)C[C@@H]3O[P@](=O)(OC[C@H]3O[C@@H](n4cc(C)c(=O)[nH]c4=O)C[C@@H]3OP(=O)(O)OC[C@H]3O[C@@H](n4cc(C)c(=O)[nH]c4=O)C[C@@H]3OP(=O)(O)OC[C@H]3O[C@@H](n4cc(C)c(=O)[nH]c4=O)C[C@@H]3OP(=O)(O)OC[C@H]3O[C@@H](n4ccc(N)nc4=O)C[C@@H]3OP(=O)(O)OC[C@H]3O[C@@H](n4ccc(N)nc4=O)C[C@@H]3OP(=O)(O)OC[C@H]3O[C@@H](n4ccc(N)nc4=O)C[C@@H]3OP(=O)(O)O)SCCN)[C@@H](COP(=O)(O)O[C@H]3C[C@H](n4ccc(N)nc4=O)O[C@@H]3COP(=O)(O)O[C@H]3C[C@H](n4ccc(N)nc4=O)O[C@@H]3COP(=O)(O)O[C@H]3C[C@H](n4ccc(N)nc4=O)O[C@@H]3CO)O2)c(=O)[nH]c1=O	–	41 °C	-1 °C	43 °C	-3 °C	24 °C	-2 °C
Cc1cn([C@H]2C[C@H](OP(=O)(O)O)[C@@H](CO[P@@](=O)(S)O[C@H]3C[C@H](n4cc(C)c(=O)[nH]c4=O)O[C@@H]3COP(=O)(O)O[C@H]3C[C@H](n4cc(C)c(=O)[nH]c4=O)O[C@@H]3COP(=O)(O)O[C@H]3C[C@H](n4cc(C)c(=O)[nH]c4=O)O[C@@H]3COP(=O)(O)O[C@H]3C[C@H](n4ccc(N)nc4=O)O[C@@H]3COP(=O)(O)O[C@H]3C[C@H](n4ccc(N)nc4=O)O[C@@H]3COP(=O)(O)O[C@H]3C[C@H](n4ccc(N)nc4=O)O[C@@H]3CO)O2)c(=O)[nH]c1=O	Stable	–	–	–	–	–	–
Cc1cn([C@H]2C[C@H](OP(=O)(O)O)[C@@H](CO[P@](=O)(O[C@H]3C[C@H](n4cc(C)c(=O)[nH]c4=O)O[C@@H]3COP(=O)(O)O[C@H]3C[C@H](n4cc(C)c(=O)[nH]c4=O)O[C@@H]3COP(=O)(O)O[C@H]3C[C@H](n4cc(C)c(=O)[nH]c4=O)O[C@@H]3COP(=O)(O)O[C@H]3C[C@H](n4ccc(N)nc4=O)O[C@@H]3COP(=O)(O)O[C@H]3C[C@H](n4ccc(N)nc4=O)O[C@@H]3COP(=O)(O)O[C@H]3C[C@H](n4ccc(N)nc4=O)O[C@@H]3CO)SCCCCCCN)O2)c(=O)[nH]c1=O	Stable	–	–	–	–	–	–
Cc1cn([C@H]2C[C@H](OP(=O)(O)OC[C@H]3O[C@@H](n4cc(C)c(=O)[nH]c4=O)C[C@@H]3OP(=O)(O)OC[C@H]3O[C@@H](n4cc(C)c(=O)[nH]c4=O)C[C@@H]3O[P@@](=O)(OC[C@H]3O[C@@H](n4cc(C)c(=O)[nH]c4=O)C[C@@H]3OP(=O)(O)OC[C@H]3O[C@@H](n4cc(C)c(=O)[nH]c4=O)C[C@@H]3OP(=O)(O)OC[C@H]3O[C@@H](n4cc(C)c(=O)[nH]c4=O)C[C@@H]3OP(=O)(O)OC[C@H]3O[C@@H](n4ccc(N)nc4=O)C[C@@H]3OP(=O)(O)OC[C@H]3O[C@@H](n4ccc(N)nc4=O)C[C@@H]3OP(=O)(O)OC[C@H]3O[C@@H](n4ccc(N)nc4=O)C[C@@H]3OP(=O)(O)O)SCCCCCN)[C@@H](COP(=O)(O)O[C@H]3C[C@H](n4ccc(N)nc4=O)O[C@@H]3COP(=O)(O)O[C@H]3C[C@H](n4ccc(N)nc4=O)O[C@@H]3COP(=O)(O)O[C@H]3C[C@H](n4ccc(N)nc4=O)O[C@@H]3CO)O2)c(=O)[nH]c1=O	–	44 °C	2 °C	44 °C	-2 °C	27 °C	2 °C
Cc1cn([C@H]2C[C@H](OP(=O)(O)OC[C@H]3O[C@@H](n4cc(C)c(=O)[nH]c4=O)C[C@@H]3OP(=O)(O)OC[C@H]3O[C@@H](n4cc(C)c(=O)[nH]c4=O)C[C@@H]3O[P@](=O)(OC[C@H]3O[C@@H](n4cc(C)c(=O)[nH]c4=O)C[C@@H]3OP(=O)(O)OC[C@H]3O[C@@H](n4cc(C)c(=O)[nH]c4=O)C[C@@H]3OP(=O)(O)OC[C@H]3O[C@@H](n4cc(C)c(=O)[nH]c4=O)C[C@@H]3OP(=O)(O)OC[C@H]3O[C@@H](n4ccc(N)nc4=O)C[C@@H]3OP(=O)(O)OC[C@H]3O[C@@H](n4ccc(N)nc4=O)C[C@@H]3OP(=O)(O)OC[C@H]3O[C@@H](n4ccc(N)nc4=O)C[C@@H]3OP(=O)(O)O)SCCCCCCN)[C@@H](COP(=O)(O)O[C@H]3C[C@H](n4ccc(N)nc4=O)O[C@@H]3COP(=O)(O)O[C@H]3C[C@H](n4ccc(N)nc4=O)O[C@@H]3COP(=O)(O)O[C@H]3C[C@H](n4ccc(N)nc4=O)O[C@@H]3CO)O2)c(=O)[nH]c1=O	–	37 °C	-5 °C	41 °C	-5 °C	23 °C	-3 °C
